Measured values reported in paper PMC3262452 (Virology, 2011).
Read-outs that look alike come from different tables or passages of the source. Marks after values point to notes of the source that are not given here.

What was measured:
WT HIV = experiment: microbe, parasite or virus in culture; format: cell-based, HIV-1
AZT-R HIV = experiment: microbe, parasite or virus in culture; format: cell-based, HIV-1
wt HIV-1 RT RNase H = wt HIV-1 RT RNase H (Human immunodeficiency virus type 1 group M subtype B, UniProt P04585); experiment: In vitro RT-RNase H activity; format: biochemical; details: read-out: IC50 RT-RNase H, recombinant HIV-1 RT
HOS cells [1] = experiment: XTT cell viability assay; format: cell-based, human; details: read-out: CC50 XTT
In short: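 HOS cells were grown in DMEM with 3.5% fetal bovine serum, 3.5% newborn calf serum and penicillin/streptomycin, then exposed to test compounds. Viability was measured with a commercial XTT kit, in which mitochondrial enzymes reduce the tetrazolium to an orange product read by absorbance. CC50 is the concentration killing half the HOS cells. Runs were done once or twice.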

HOS cells [2] = experiment: ATP based luciferase assay; format: cell-based, human; details: for CC50: read-out: CC50 ATP-lite, HOS cells
HIV-1 RT DNA polymerase = HIV-1 RT DNA polymerase (Human immunodeficiency virus type 1 group M subtype B, UniProt P04585); experiment: In vitro RT RNA-dependent DNA polymerase activity; format: biochemical; details: read-out: IC50 RT-DNA polymerase, recombinant HIV-1 RT
[3] = Human immunodeficiency virus 1, HOS, read-out: 3TC IC50
[4] = Human immunodeficiency virus 1, HOS, read-out: AZT IC50
[5] = Human immunodeficiency virus 1, HOS, read-out: AZT IC50 + NaN3
[6] = read-out: IC50 WT HIV, RNHI alone, HOS cells, luciferase based assay
[7] = read-out: IC50 AZT-R HIV, RNHI alone, HOS cells, luciferase based assay

SMILES	IC50 (wt HIV-1 RT RNase H) [µM]	CC50 (HOS cells [1]) [µM]	effect of RNHI on the AZT IC50 (fold increase) (WT HIV)	IC50 (WT HIV; [6]) [µM]	CC50 (HOS cells [2]) [µM]	effect of RNHI on the AZT IC50 (fold increase) (AZT-R HIV)	IC50 (AZT-R HIV; [7]) [µM]	IC50 (HIV-1 RT DNA polymerase) [µM]	further results
Nc1ccn([C@H]2CS[C@@H](CO)O2)c(=O)n1 [3TC, 2', 3'-dideoxy-3'-thiacytidine, reference compound]									Fold decrease of 3TC IC50 by NVP (WT HIV): 2 fold; IC50 (WT HIV; [3]): 8 ± 3 µM; Fold decrease of 3TC IC50 by NVP (AZT-R HIV): ~2 fold; IC50 (AZT-R HIV; [3]): 24 ± 14 µM
Cc1cn([C@H]2C[C@H](N=[N+]=[N-])[C@@H](CO)O2)c(=O)[nH]c1=O [AZT, zidovudine, reference compound]									IC50 (WT HIV; [4]): 0.004 ± 0.003 µM; IC50 (WT HIV; [5]): 0.004 ± 0.002 µM; Fold decrease of AZT IC50 by NVP (WT HIV; WT HIV, 40 nM NVP, not statistically significant): 1 fold; Fold decrease of AZT IC50 by NaN3 (WT HIV; WT HIV, 0.5 mM NaN3, not statistically significant): 0 fold; Fold decrease of AZT IC50 by NVP (AZT-R HIV; AZT-R HIV, 40 nM NVP, not statistically significant): 2 fold; Fold decrease of AZT IC50 by NaN3 (AZT-R HIV; AZT-R HIV, 0.5 mM NaN3, not statistically significant): 1.4 fold; IC50 (AZT-R HIV; [4]): 0.041 ± 0.038 µM; IC50 (AZT-R HIV; [5]): 0.056 ± 0.037 µM
O=C1S/C(=C\c2ccc(O)c(O)c2)C(=O)N1c1ccc(O)cc1 [F0444-0019]	5 ± 1.8	24 ± 3	~ 5 fold	24	14 ± 6	~ 5 fold	28	18.5 ± 5.9	effect of RNHI on the 3TC IC50 (fold increase) (WT HIV): ~ 3 fold; % ATP relative to untreated HOS (HOS cells [2]; 20 μM): 36 ± 10%; effect of RNHI on the 3TC IC50 (AZT-R HIV): insignificant
O=C1NC(=Nc2ccccc2O)S/C1=C/c1ccc(O)c(O)c1 [F0888-0058]	5 ± 2.6	16 ± 5	no significant effect	34	14 ± 3	2 fold	30	29.6 ± 1.4	effect of RNHI on the 3TC IC50 (fold increase) (WT HIV): ~ 1.7 fold; % ATP relative to untreated HOS (HOS cells [2]; 20 μM): 41 ± 4%; effect of RNHI on the 3TC IC50 (AZT-R HIV): did not see a significant effect
Cc1c[nH]c2c1C(c1ccc(O)c(O)c1)C(C#N)=C(N)O2 (stereo not shown) [F0915-1507]	5.8 ± 2.2	52	no significant effect	50	44 ± 14	no significant effect	49	> 100	% ATP relative to untreated HOS (HOS cells [2]; 50 μM, one or two assays): 46^a %
O=C(CSc1ncccc1C(=O)O)c1ccc(O)c(O)c1 [F3253-0041]	2.9 ± 1.1	370	little to no effect	70	160	decreased the AZT IC50	59	> 100	% ATP relative to untreated HOS (HOS cells [2]; 70 μM, one or two assays): 92^a %
O=C(O)CC1CC(=O)Oc2c1ccc(O)c2O (stereo not shown) [F3284-8495]	3.3 ± 0.7	120	little to no effect	58	67	decreased the AZT IC50	54	> 100	% ATP relative to untreated HOS (HOS cells [2]; 70 μM, one or two assays): 87^a %
Cc1ccnc2c1NC(=O)c1cccnc1N2C1CC1 [NVP, nevirapine, reference compound]									reduction of infectivity of the virus stock (WT HIV; 40 nM NVP, HOS cells): ~ 60%; IC50 (AZT-R HIV; Human immunodeficiency virus 1, HOS, read-out: IC50 of NVP for blocking replication): 0.027 ± 0.001 µM
[N-]=[N+]=[N-].[Na+] [NaN3, sodium azide, reference compound]									effect of NaN3 on the IC50 for AZT (WT HIV): no significant effect; % ATP relative to untreated HOS (HOS cells [2]; 0.5 mM): 31 ± 8%; reduction of the level of ATP in HOS cells (HOS cells [2]; 0.5 mM NaN3): ~ 70%; effect of NaN3 on the IC50 for AZT (AZT-R HIV): no significant effect
